The EternaBench riboswitch data

Test system: MS2 coat protein
Experiment: apparent Kd, MS2 coat protein; higher = weaker binding; RNA-MaP array; FMN 200 µM where present
Outline: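 The apparent Kd comes from binding curves fitted cluster by cluster, filtered, and summarised as a median. Those curves followed SNAP-549-labelled MS2 coat protein from 0.7 or 1.5 nM, doubling to 3 µM, on Illumina sequencing-chip clusters where stalled E. coli RNA polymerase had transcribed the designs, without and then with constant ligand. The buffer was 100 mM Tris-HCl pH 7.5, 80 mM KCl, 4 mM MgCl2, BSA, DTT, yeast tRNA and Tween-20, and green signal was normalised to red-channel RNA signal and control-cluster median Fmax.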

[1] = designed as: ON switch for flavin mononucleotide, no ligand
[2] = ligand present: flavin mononucleotide, designed as: ON switch for flavin mononucleotide
[3] = designed as: OFF switch for flavin mononucleotide, no ligand
[4] = ligand present: flavin mononucleotide, designed as: OFF switch for flavin mononucleotide

ACACAUGAGGAUCACCCAUGUAGCUGGCAUCUGCGCCAGCCACAGGAUAUACGGCAACACAAACCGUAGAAGGGUGAUAAACAC
apparent Kd [1]: 59.5 nM
apparent Kd [2]: 35.5 nM

AAAACAUGAGGAUCACCCAUGUAAAGAUCGGUUAAUAGAGGUGAGGAUAUACGAAGUUAAAGCUGGUAGAAGGCACUGGGUACA
apparent Kd [1]: 78.5 nM
apparent Kd [2]: 51.3 nM

UCGGUUACAUGAGGAUCACCCAUGUCUCGGGCCCUAUUUAGCAGAAGGCCAGCUGGGCUACGGAUGGAGGAUAUGCUUAUGGCC
apparent Kd [1]: 147 nM
apparent Kd [2]: 36.5 nM

AGACUGCGUAGAAUUAGCAGCUGACAGGAUAUGACAUGAGGAUCACCCAUGUGAAAUAAGAAGGGUCAGAAGGGUCACGACACA
apparent Kd [3]: 11.7 nM
apparent Kd [4]: 9.98 nM

UGGUACAUGGGAGGAUAUGGGAAGUUAACAUGAGGAUCACCCAUGUUUGCCGAAAGGCAAAAGAACUAGAAGGCCCAUGUACCU
apparent Kd [1]: 23.1 nM
apparent Kd [2]: 16.4 nM

ACAGGCUUCGAGAAGGACAUGAGGAUCACCCAUGUGCGUGUGAAGCAGCCGUGAGGCUGCAUCAUGUAGGAUAUCGGAGUCUGC
apparent Kd [3]: 73 nM
apparent Kd [4]: 557 nM

AGAGACCUCACAGGAUAUGCUGGACUUUGUCCAGCAGAAGGGUGAUAACAUGAGGAUCACCCAUGUAUGGUCUCCAAAUUUAAU
apparent Kd [1]: 1110 nM
apparent Kd [2]: 131 nM

GUUUAGUGAGGAUAUGUGGCUUCGAUCGUGCGAAGAAGGCUACAGAAGGCACAUGAGGAUCACCCAUGUUCCUC
apparent Kd [3]: 101 nM
apparent Kd [4]: 728 nM

CAGGGUAGAGGAUAUACGUAGGUACAGAUCCGUGUGAUCCUACAUGAGGAUCACCCAUGUAGAAGGCUAGCCUG
apparent Kd [3]: 305 nM
apparent Kd [4]: 25.9 nM

UUGCGGUAGGAGAAGGACAGAGGCGGAAACACAAACAUGAGGAUCACCCAUGUAGGAUAUCCUACCUAACGCGGAUACCUCCAG
apparent Kd [3]: 14 nM
apparent Kd [4]: 39.6 nM

AGCGGCCGAGGAUAUACAAUCCUCCUGGCAGCCUGUCUGCCACAUGAGGAUCACCCAUGUAGAAGGCGGACCGC
apparent Kd [3]: 167 nM
apparent Kd [4]: 38.3 nM

UCGAUAAGGAGAGGAUAUGGACAUGAGGAUCACCCAUGUACAUGGGAAUAUAUACUGAAUUUUUACUAGAAGGCUUACAUAUUU
apparent Kd [3]: 16.7 nM
apparent Kd [4]: 13.6 nM

AUCGUGAGAGGAUAUACAUGAGGAUCACCCAUGUUUCGAACACCAUGCGGUCAUUUGCGUAGAAGGCUCGUGCG
apparent Kd [3]: 29.1 nM
apparent Kd [4]: 87.1 nM

CAGGUAGACUGAGGAUAUACAAUAAGACCUAGUCUAUCUAGGUCAAUCACAUGAGGAUCACCCAUGUAGAAGGCAGUCUGCCUG
apparent Kd [3]: 17.3 nM
apparent Kd [4]: 36.2 nM

CGUGCUAUGUAGAAGGCAGAAAAGAUUCAGAUCUGAGGAUAUACAUGAGGAUCACCCAUGUUAUGCACCAGCACGAGAGUGCAC
apparent Kd [3]: 6.69 nM
apparent Kd [4]: 7.03 nM

CCGAAUAAGCAGGAUAUCGAAUCGGAAACGAUUCGAGAAGGGUUAACAUGAGGAUCACCCAUGUUCCUUAACGG
apparent Kd [3]: 20.3 nM
apparent Kd [4]: 22.2 nM

GUCAGCUCGUGAGGAUAUACAACACUGCUUCGGCAGUGUAUUAAGAUCACAUGAGGAUCACCCAUGUAGAAGGCACGACCUGAU
apparent Kd [3]: 14.1 nM
apparent Kd [4]: 257 nM

GUAGCAUACCGAGGAUAUUCAUAUAAUAAAUAAACAUGAGGAUCACCCAUGUGGCGAAAGCCAAGGGAGAAGGCGGAAUGCUAC
apparent Kd [1]: 315 nM
apparent Kd [2]: 26.4 nM

UCAAAGCCAUUUUGGCGAGUCACAUGAGGAUCACCCAUGUAACAGGAUAUCGAUUGGCUUCCCGGCGAGAAGGGUUACUAGGGA
apparent Kd [3]: 10.8 nM
apparent Kd [4]: 15.5 nM

UUAGGACGAAACAUGAGGAUCACCCAUGUGUUAUAAUUAAUAUAGGAUAUGUUUAUACUUUUUGGGCAGAAGGAUGAUAAUGCU
apparent Kd [1]: 19.7 nM
apparent Kd [2]: 15.4 nM

AAAAAAAAAGUGCAGGAUAUCCUCAUGGCUACAUGAGGAUCACCCAUGUGAAGAAAAGCACAUGAGGAGAAGGGCACAAAAAAAAA
apparent Kd [1]: 23.4 nM
apparent Kd [2]: 12.3 nM

AAAAUGGUACAGAAGGCGGAGCCCAACAUGAGGAUCACCCAUGUAUGGGUGUCGUCAGUAGUUACCGAGGAUAUGUAUCGGUAU
apparent Kd [3]: 6.42 nM
apparent Kd [4]: 7.1 nM

UUGGAGUACGUAGGAUAUGUAGGAUAUUCCUACAUGAGGAUCACCCAUGUUGACAUGGAGGAAGGACAGAAGGACGUGCUCCAU
apparent Kd [1]: 435 nM
apparent Kd [2]: 241 nM

UGCUGGUGACAGCAUCCAUCAAAACAUGAGGAUCACCCAUGUAGAAGGCUGUACGGUUACCGUACAGAGGAUAUACAAUGAUGA
apparent Kd [3]: 13.9 nM
apparent Kd [4]: 22.2 nM

AUUAUAUAGUAAGGAUAUUGAUUAUUAUUUUAACAUGAGGAUCACCCAUGUAGCCUUAUGUAUAACAAGAAGGUACAUUUAUUA
apparent Kd [3]: 56.2 nM
apparent Kd [4]: 58.4 nM

UACAGACAUGAGGAUCACCCAUGUGAGGAUAUCGAUAACGAUAAAAUAAUAUAAACAACGAGAAGGCACAGCAU
apparent Kd [3]: 34.3 nM
apparent Kd [4]: 40.3 nM

GGUACCAUCGCAGGAUAUGGUAUCCUUUGGGUACCAGAAGGGUGAUAACAUGAGGAUCACCCAUGUGGUACCGGGCGUGAGCCC
apparent Kd [1]: 29 nM
apparent Kd [2]: 970 nM
